According to ChEMBL document CHEMBL5252513, “Identification of a Benzoisoxazoloazepine Inhibitor (CPI-0610) of the Bromodomain and Extra-Terminal (BET) Family as a Candidate for Human Clinical Trials” (J Med Chem, 2016):
pIC50: −log10 of the molar value. The source made the active and inactive calls. The calls are words filed in the database; no cut-off is given here.

How the values were obtained:
[1] = biological target: T1, Bromodomain-containing protein 9 (Homo sapiens, UniProt Q9H8M2); assay: Displacement of biotinylated JQ1 from BRD9 bromodomain (unknown origin) incubated for 20 mins by AlphaLISA assay
T1 sequence (Q9H8M2 whole entry): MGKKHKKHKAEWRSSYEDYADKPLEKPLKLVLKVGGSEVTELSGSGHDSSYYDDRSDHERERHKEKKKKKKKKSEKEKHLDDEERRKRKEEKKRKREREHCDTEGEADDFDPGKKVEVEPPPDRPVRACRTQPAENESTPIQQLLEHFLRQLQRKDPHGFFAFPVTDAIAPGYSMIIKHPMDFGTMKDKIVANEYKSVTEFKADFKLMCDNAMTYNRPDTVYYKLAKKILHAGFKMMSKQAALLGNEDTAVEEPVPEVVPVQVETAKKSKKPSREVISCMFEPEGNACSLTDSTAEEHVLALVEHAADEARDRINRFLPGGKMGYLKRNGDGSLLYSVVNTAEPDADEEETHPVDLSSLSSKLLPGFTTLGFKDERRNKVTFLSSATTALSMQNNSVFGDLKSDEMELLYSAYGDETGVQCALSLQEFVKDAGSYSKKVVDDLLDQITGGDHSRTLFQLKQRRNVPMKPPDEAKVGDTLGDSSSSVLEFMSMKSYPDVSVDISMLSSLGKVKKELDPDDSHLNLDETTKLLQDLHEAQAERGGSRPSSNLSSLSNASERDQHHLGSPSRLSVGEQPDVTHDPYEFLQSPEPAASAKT

CREB-binding protein = CREB-binding protein (Homo sapiens, UniProt Q92793); assay: Binding affinity to CBP bromodomain (unknown origin) incubated for 60 mins by TR-FRET assay
[2] = biological target: Histone acetyltransferase KAT2B (Homo sapiens, UniProt Q92831); assay: Displacement of biotinylated JQ1 from PCAF bromodomain (unknown origin) incubated for 20 mins by AlphaLISA assay
Chain of Histone acetyltransferase KAT2B (Q92831 whole entry): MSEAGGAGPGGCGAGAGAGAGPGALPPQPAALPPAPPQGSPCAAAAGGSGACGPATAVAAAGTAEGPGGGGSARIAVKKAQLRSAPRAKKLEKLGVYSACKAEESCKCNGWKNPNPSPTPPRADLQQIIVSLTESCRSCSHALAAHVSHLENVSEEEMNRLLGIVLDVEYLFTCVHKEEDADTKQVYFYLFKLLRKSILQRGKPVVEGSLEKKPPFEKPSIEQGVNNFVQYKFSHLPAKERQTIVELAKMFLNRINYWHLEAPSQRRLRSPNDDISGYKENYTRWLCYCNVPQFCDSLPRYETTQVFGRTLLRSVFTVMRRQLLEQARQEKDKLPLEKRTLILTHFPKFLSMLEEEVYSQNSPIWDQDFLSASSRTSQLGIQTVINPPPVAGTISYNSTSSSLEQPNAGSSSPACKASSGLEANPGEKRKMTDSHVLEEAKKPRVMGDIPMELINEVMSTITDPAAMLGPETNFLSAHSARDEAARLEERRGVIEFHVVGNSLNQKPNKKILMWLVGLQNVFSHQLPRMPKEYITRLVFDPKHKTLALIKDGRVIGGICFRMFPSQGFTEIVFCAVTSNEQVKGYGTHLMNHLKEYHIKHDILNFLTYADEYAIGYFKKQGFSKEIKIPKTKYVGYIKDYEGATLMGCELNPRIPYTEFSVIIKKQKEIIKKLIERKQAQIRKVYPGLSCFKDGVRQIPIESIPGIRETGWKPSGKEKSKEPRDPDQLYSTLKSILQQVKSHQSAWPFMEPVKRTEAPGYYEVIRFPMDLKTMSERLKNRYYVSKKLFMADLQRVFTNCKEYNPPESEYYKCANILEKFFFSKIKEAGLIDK

[3] = Unbound AUC in mouse at 30 mg/kg,po; type: ADME, organism-based; settings: in vivo
[4] = Oral bioavailability in rat at 5 mg/kg; type: ADME, organism-based; settings: in vivo
[5] = AUC (0 to infinity) in rat at 5 mg/kg,po; type: ADME, organism-based; set-up: dose 5 mg/kg, route po; settings: in vivo
[6] = Protein binding in dog plasma; type: ADME, cell-free, Canis lupus familiaris; settings: read-out: PPB (converted)
[7] = Intrinsic clearance in human liver microsomes; type: ADME, Microsome; settings: read-out: CLH
[8] = Oral bioavailability in dog at 2.5 mg/kg; type: ADME, organism-based, Canis lupus familiaris; settings: in vivo
[9] = AUC (0 to 24 hrs) in human patient with progression lymphoma at 300 mg,po QD and measured after 24 hrs; type: ADME; set-up: time 24 hrs, dose 300 mg, route po; settings: in vivo
Procedure, shortened: (§1)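 Phase I trial in patients with hematologic malignancies, oral dosing once daily with escalating cohorts; values are from the 300 mg dose on day 14. AUC0-24 was taken as exposure over 24 h. Apparent clearance was calculated as Dose/AUC0-24.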

[10] = Cmax in human patient with progression lymphoma at 300 mg,po QD consecutively for 14 days; type: ADME; set-up: time 14 day, dose 300 mg, route po; settings: in vivo; procedure, shortened: as §1
[11] = Half life in human patient with progression lymphoma at 300 mg,po QD consecutively for 14 days; type: ADME; settings: in vivo, time 14 day
[12] = biological target: SWI/SNF-related matrix-associated actin-dependent regulator of chromatin subfamily A member 4 (Homo sapiens, UniProt P51532); assay: Binding affinity to BRG1 bromodomain (unknown origin) incubated for 60 mins by TR-FRET assay
Chain of SWI/SNF-related matrix-associated actin-dependent regulator of chromatin subfamily A member 4 (P51532 whole entry): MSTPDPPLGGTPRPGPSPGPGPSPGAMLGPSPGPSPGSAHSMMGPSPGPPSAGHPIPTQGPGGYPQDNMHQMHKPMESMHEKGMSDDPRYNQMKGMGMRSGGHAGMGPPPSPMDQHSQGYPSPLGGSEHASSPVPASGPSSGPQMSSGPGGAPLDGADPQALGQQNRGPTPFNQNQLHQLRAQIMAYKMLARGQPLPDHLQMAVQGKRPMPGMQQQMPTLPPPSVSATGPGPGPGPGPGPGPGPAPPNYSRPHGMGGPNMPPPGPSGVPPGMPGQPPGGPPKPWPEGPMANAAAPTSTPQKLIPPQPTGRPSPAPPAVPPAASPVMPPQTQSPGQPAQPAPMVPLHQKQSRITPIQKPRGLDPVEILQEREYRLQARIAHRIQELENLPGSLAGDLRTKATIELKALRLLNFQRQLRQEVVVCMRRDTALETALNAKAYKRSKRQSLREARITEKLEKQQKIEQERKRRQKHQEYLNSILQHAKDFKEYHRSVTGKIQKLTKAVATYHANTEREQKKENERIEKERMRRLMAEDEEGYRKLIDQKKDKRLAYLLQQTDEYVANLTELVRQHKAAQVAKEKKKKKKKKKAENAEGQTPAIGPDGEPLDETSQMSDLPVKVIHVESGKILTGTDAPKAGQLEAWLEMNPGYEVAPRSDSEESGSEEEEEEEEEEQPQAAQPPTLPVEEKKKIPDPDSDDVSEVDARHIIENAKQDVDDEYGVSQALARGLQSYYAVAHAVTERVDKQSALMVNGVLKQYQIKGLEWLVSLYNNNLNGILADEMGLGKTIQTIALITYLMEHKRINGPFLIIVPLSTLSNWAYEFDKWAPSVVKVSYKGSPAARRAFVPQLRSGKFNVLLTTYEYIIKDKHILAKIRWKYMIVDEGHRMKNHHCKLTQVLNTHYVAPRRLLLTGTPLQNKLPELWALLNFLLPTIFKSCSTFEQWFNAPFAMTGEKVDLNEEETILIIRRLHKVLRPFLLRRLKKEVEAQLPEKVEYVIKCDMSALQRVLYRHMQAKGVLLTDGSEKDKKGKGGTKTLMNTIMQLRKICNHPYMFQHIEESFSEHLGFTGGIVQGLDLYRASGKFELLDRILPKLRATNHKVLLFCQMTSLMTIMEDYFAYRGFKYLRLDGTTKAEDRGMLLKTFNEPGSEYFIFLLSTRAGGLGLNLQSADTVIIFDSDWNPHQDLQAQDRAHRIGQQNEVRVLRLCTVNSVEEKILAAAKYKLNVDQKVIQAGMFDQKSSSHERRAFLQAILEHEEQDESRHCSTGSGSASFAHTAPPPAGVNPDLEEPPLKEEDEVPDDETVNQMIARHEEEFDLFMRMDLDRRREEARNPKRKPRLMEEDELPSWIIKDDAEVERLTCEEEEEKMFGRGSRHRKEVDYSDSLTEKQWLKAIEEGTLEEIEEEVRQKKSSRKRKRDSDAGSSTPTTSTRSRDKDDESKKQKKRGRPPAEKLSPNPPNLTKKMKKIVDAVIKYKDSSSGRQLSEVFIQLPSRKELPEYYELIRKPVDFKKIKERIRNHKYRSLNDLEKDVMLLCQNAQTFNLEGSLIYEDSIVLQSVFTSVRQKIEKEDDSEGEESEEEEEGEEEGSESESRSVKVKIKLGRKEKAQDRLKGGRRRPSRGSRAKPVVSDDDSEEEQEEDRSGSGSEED

[13] = biological target: T2, Transcription intermediary factor 1-alpha (Homo sapiens, UniProt O15164); assay: Binding affinity to TRIM24 bromodomain (unknown origin) incubated for 60 mins by TR-FRET assay
T2 sequence (O15164 whole entry): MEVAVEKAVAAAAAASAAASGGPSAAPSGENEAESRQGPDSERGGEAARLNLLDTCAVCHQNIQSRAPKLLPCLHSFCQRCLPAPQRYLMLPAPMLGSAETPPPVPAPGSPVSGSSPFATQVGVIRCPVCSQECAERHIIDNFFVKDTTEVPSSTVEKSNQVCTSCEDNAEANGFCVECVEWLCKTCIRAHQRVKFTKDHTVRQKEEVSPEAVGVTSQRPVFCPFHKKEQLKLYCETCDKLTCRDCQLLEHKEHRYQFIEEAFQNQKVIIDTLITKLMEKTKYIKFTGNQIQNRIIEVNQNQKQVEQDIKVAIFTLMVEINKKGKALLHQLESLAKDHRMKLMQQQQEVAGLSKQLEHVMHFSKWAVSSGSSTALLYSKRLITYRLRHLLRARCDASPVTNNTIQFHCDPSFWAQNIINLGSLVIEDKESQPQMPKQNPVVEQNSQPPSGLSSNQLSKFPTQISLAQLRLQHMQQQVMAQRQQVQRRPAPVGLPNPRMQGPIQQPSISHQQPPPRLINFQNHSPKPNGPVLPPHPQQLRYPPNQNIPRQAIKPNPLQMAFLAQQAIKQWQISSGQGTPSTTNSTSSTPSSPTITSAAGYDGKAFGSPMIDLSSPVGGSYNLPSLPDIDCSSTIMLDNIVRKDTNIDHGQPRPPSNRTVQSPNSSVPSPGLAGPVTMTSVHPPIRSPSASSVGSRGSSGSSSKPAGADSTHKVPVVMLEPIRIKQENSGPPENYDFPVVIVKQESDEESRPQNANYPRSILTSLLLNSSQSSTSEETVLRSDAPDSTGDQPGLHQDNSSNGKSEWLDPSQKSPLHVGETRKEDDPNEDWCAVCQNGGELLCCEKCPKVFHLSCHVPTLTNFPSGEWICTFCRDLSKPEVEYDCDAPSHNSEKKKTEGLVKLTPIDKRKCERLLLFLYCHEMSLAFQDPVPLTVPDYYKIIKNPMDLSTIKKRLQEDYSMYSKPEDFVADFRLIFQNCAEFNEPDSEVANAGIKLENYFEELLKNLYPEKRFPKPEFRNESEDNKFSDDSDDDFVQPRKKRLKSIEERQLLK

[14] = biological target: Bromodomain-containing protein 8 (Homo sapiens, UniProt Q9H0E9); assay: Binding affinity to BRD8 bromodomain (unknown origin) incubated for 60 mins by TR-FRET assay
Chain of Bromodomain-containing protein 8 (Q9H0E9 whole entry): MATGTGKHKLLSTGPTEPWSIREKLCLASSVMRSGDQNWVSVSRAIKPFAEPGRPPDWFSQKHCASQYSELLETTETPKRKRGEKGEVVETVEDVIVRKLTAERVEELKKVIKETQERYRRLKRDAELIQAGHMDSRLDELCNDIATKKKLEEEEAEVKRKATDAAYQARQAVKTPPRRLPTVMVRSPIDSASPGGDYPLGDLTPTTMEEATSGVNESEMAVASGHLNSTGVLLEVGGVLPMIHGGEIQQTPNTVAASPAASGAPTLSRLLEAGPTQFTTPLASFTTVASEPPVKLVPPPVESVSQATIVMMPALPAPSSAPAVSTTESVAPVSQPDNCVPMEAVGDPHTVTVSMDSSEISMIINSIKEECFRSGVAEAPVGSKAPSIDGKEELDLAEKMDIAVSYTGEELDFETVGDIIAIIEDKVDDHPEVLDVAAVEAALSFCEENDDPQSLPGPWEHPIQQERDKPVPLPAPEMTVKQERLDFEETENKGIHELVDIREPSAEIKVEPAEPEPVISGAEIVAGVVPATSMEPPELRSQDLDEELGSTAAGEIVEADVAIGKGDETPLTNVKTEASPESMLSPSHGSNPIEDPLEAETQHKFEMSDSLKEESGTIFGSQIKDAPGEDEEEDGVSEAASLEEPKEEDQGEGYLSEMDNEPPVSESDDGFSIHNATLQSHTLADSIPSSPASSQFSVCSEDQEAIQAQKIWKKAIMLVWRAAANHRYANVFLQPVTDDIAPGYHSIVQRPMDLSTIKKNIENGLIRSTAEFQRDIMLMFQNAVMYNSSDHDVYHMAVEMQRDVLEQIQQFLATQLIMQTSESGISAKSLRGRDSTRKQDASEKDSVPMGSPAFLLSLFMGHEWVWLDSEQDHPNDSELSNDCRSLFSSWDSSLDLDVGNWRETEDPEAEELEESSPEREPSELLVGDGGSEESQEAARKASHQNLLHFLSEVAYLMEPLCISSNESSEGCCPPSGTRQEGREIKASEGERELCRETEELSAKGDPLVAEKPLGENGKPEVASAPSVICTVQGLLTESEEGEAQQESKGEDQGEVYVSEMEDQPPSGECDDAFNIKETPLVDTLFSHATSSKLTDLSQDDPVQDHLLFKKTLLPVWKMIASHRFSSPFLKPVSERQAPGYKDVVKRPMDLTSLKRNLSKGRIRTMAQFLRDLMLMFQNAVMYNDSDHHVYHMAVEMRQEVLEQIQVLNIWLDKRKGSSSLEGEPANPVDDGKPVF

MV4-11 = assay: Antitumor activity against human MV4-11 cells xenografted in BALB/c mouse assessed as slower tumor regrowth after drug therapy removal at 10 mg/kg,sc BID in presence of doxorubicin at 2 mg/kg,iv BIW for 28 days; type: functional, organism-based; settings: time 28.0 day
[15] = Toxicity in rat assessed as hypocellularity of bone marrow with associated anemia and thrombocytopenia at 2 to 20 mg/kg,po QD consecutive for 14 days followed by 2 weeks recovery period; type: organism-based; settings: in vivo, 336 h, dose 2-20 mg/kg, time 14 day
Procedure, shortened: (§2)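 Oral suspension given once daily for 14 consecutive days (rat 2, 6, 20 mg/kg; dog 2, 4, 6 mg/kg) in dose range-finding and GLP repeat-dose studies, GLP arms with an added 2-week recovery period; histopathology and clinical pathology findings recorded.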

[16] = Toxicity in rat assessed as mild to moderate hyperglycemia at 2 to 20 mg/kg,po QD consecutive for 14 days followed by 2 weeks recovery period; type: organism-based; settings: in vivo, 336 h, dose 2-20 mg/kg, time 14 day; procedure, shortened: as §2

pIC50 [1]: < 4.10
pIC50 (CREB-binding protein): < 4.70
pIC50 [2]: < 4.70
fAUC [3]: 3 µM·h
bioavailability [4]: 76%
AUC(0-inf) [5]: 9.1 µM·h
fraction unbound [6]: 0.04
predicted hepatic clearance [7]: 10 mL/min/kg
bioavailability [8]: 45%
AUC at 24 h [9]: 49 µM·h
Cmax [10]: 5.9 µM
half-life [11]: 23 h
pIC50 [12]: < 4.70
pIC50 [13]: < 4.70
pIC50 [14]: < 4.82
Compound: Cc1noc2c1-c1ccccc1C(c1ccc(Cl)cc1)=N[C@H]2CC(N)=O [PELABRESIB]
Activity (MV4-11): Active
Activity [15]: Toxic
Activity [16]: Toxic
